ChEMBL document CHEMBL1146873, “3-demethoxy-3-glycosylaminothiocolchicines: Synthesis of a new class of putative muscle relaxant compounds” (J Med Chem, 2006)

Tests used:
[1] = Displacement of [3H]strychnine from strychnine-sensitive glycine receptor in rat spinal cord
[2] = molecular target: GABA-A receptor; anion channel; assay: Displacement of [3H]muscimol from GABA-A receptor in Sprague-Dawley rat spinal cord; format: protein-complex assay
Outline: (§1)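 Synaptic membranes from adult rat tissue (cerebral cortex or spinal cord–brainstem) incubated with 5 nM [3H]muscimol plus increasing competitor concentrations in 50 mM Tris-citrate, pH 7.1, 30 min at 4 °C. Bound ligand separated by rapid filtration through glass fiber filters, three washes with ice-cold buffer, scintillation counting. Nonspecific binding defined with 200 µM unlabeled GABA. Mean of three experiments in triplicate.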

[3] = molecular target: GABA-A receptor; anion channel; assay: Displacement of [3H]muscimol from GABA-A receptor in Sprague-Dawley rat cerebral cortex; format: tissue-based; outline: as §1

Row | Structure (SMILES) | IC50 [1] [µM] | IC50 [2] [µM] | IC50 [3] [µM]
1 | COc1c(NC2OC[C@@H](O)[C@H](O)[C@H]2O)cc2c(c1OC)-c1ccc(SC)c(=O)cc1[C@@H](NC(C)=O)CC2 (some centres undefined) | 3.3 | 3.3 | 7
2 | NCC(=O)O [GLYCINE] | 15.8 |  | 
3 | COc1c(NC2OC[C@@H](O)[C@@H](O)[C@@H]2O)cc2c(c1OC)-c1ccc(SC)c(=O)cc1[C@@H](NC(C)=O)CC2 (some centres undefined) | 8.6 | 10.5 | 17.7
4 | COc1c(N[C@@H]2O[C@@H](C)[C@@H](O)[C@@H](O)[C@@H]2O)cc2c(c1OC)-c1ccc(SC)c(=O)cc1[C@@H](NC(C)=O)CC2 | 4.2 | 5.9 | 10.5
5 | COc1c(N)cc2c(c1OC)-c1ccc(SC)c(=O)cc1[C@@H](NC(C)=O)CC2 | 39.9 | 1.9 | 5.4
6 | COc1c(NC2OC[C@@H](O)[C@H](O)[C@@H]2O)cc2c(c1OC)-c1ccc(SC)c(=O)cc1[C@@H](NC(C)=O)CC2 (some centres undefined) | 4.1 | 4 | 9.7
7 | O=C1C[C@@H]2OCC=C3CN4CC[C@]56c7ccccc7N1[C@H]5[C@H]2[C@H]3C[C@H]46 [STRYCHNINE] | 0.014 |  | 

Now from value to molecule:

Row | IC50 [1] [µM] | IC50 [2] [µM] | IC50 [3] [µM] | Structure (SMILES)
8 | 10.6 | 11.3 | 18 | COc1c(NC2O[C@H](CO)[C@@H](O)[C@H](O)[C@H]2O)cc2c(c1OC)-c1ccc(SC)c(=O)cc1[C@@H](NC(C)=O)CC2 (some centres undefined)
9 | 13.1 | 11.3 | > 100 | COc1c(N[C@@H]2O[C@H](CO)[C@@H](O)[C@H](O)[C@@H]2O)cc2c(c1OC)-c1ccc(SC)c(=O)cc1[C@@H](NC(C)=O)CC2
10 | 1.5 | 1.9 | 3.4 | COc1c(O[C@@H]2O[C@H](CO)[C@@H](O)[C@H](O)[C@H]2O)cc2c(c1OC)-c1ccc(SC)c(=O)cc1[C@@H](NC(C)=O)CC2 [THIOCOLCHICOSIDE]
11 | 4.6 | 3.8 | > 100 | COc1c(N[C@H]2O[C@@H](C)[C@H](O)[C@@H](O)[C@H]2O)cc2c(c1OC)-c1ccc(SC)c(=O)cc1[C@@H](NC(C)=O)CC2
